Experimental data reported in article PMC3244355 (Journal of the American Chemical Society, 2011).

Experiment: photophysical properties
Assay type: physicochemical
Details: MeOH, 20 μM sample; for λemi: excited at λmax
How it was run: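 Samples are prepared at 20 μM. Dye–inhibitor conjugate spectra are recorded in 1% DMSO/PBS, pH 7.4, at 25 °C with excitation at 405 nm. Tabulated dye entries are excited at their λmax. Absorption maximum, molar absorptivity, emission maximum and fluorescence quantum yield are reported.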

Compound | Φf | ε | λmax [nm] | λemi [nm]
6-Bromo-3,3-difluoro-2-(4-(thiophen-2-yl)benzylidene)-2,3-dihydro-[1,2,4,3]triazaborolo[4,5-a]pyridin-2-ium-3-uide [Compound 8] | 0.71 | 26 600 M^−1cm^−1 | 490 | 562
F[B-]1(F)N2C=CC=CC2=N[N+]1=Cc1ccc(-c2cccs2)cc1 [Compound 2, 3,3-Difluoro-2-(4-(thiophen-2-yl)benzylidene)-2,3-dihydro-[1,2,4,3]triazaborolo[4,5-a]pyridine-2-ium-3-uide] | 0.75 | 28 800 M^−1cm^−1 | 472 | 551
F[B-]1(F)N2C=C(Cl)C=CC2=N[N+]1=Cc1ccc(-c2cccs2)cc1 [Compound 4] | 0.69 | 26 800 M^−1cm^−1 | 491 | 563
F[B-]1(F)N2C=C(Br)C=CC2=N[N+]1=Cc1ccc(-c2cccs2)cc1 [Compound 6, 6-Bromo-3,3-difluoro-2-(4-(thiophen-2-yl)benzylidene)-2,3-dihydro-[1,2,4,3]triazaborolo[4,5-a]pyridin-2-ium-3-uide] | 0.95 | 32 900 M^−1cm^−1 | 482 | 562
F[B-]1(F)N2C=C(Br)C=CC2=N[N+]1=Cc1ccccc1 [Compound 10, 2-Benzylidene-6-bromo-3,3-difluoro-2,3-dihydro-[1,2,4,3]triazaborolo[4,5-a]pyridin-2-ium-3-uide] | 0.31 | 22 600 M^−1cm^−1 | 471 | 539
F[B-]1(F)N2C=C(n3cc(-c4ccccc4)nn3)C=CC2=N[N+]1=Cc1ccc(-c2cccs2)cc1 [Compound 12, 3,3-Difluoro-6-(4-phenyl-1H-1,2,3-triazol-1-yl)-2-(4-(thiophen-2-yl)benzylidene)-2,3-dihydro-[1,2,4,3]triazaborolo[4,5-a]pyridin-2-ium-3-uide] | 0.37 | 33 800 M^−1cm^−1 | 491 | 572
C#CC1=CN2C(=N[N+](=Cc3ccc(-c4cccs4)cc3)[B-]2(F)F)C=C1 [Compound 14, 6-Ethynyl-3,3-difluoro-2-(4-(thiophen-2-yl)benzylidene)-2,3-dihydro-[1,2,4,3]triazaborolo[4,5-a]pyridin-2-ium-3-uide] | 0.38 | 36 700 M^−1cm^−1 | 481 | 572
